Measured values from ChEMBL document CHEMBL1121967 (J Med Chem, 1982).
Several values for one entry are separate records, joined by “and”; a condition that tells them apart may be missing. Equal entries are not always repeated. Activity calls are given as the source filed them. No cut-off for these calls is given here. Residues, ends and D or L forms follow the SMILES beside them.

Experiments:
Type in all cases: functional
[1] = species: Cavia porcellus; assay: Negative log of the concentration producing 50% of the maximum effect was measured in guinea pig ileum as pA2-pA10
[2] = species: Cavia porcellus; assay: Negative log of the concentration producing 50% of the maximum effect was measured in guinea pig ileum; conditions: for Kb: Cavia porcellus, Ileum, read-out: pA2 (converted)
Outline: (§1)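 Isolated helical strips of rabbit mesenteric vein, longitudinal strips of guinea pig ileum, or helical strips of guinea pig trachea, held in 10-mL baths of Krebs' solution at 37 °C gassed with 95% O2/5% CO2. Isometric tension recorded. Cumulative agonist concentrations 10⁻¹⁰ to 10⁻⁵ M. pD2 is -log concentration giving 50% of the compound's own maximum. Intrinsic activity is a fraction of SP's, and affinity is relative to SP. Values come from 10-12 determinations.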

[3] = species: Cavia porcellus; assay: Concentration producing 50% of the maximum effect was tested in guinea pig ileum; inactive; outline: as §1
[4] = species: Cavia porcellus; assay: Concentration producing 50% of the maximum effect was tested in guinea pig trachea; inactive; outline: as §1
[5] = species: Oryctolagus cuniculus; assay: The intrinsic activity was measured in Rabbit mesenteric vein; conditions: for Kb: read-out: pA2 (converted); outline: as §1
[6] = species: Oryctolagus cuniculus; assay: Relative affinity was determined with substance P(SP) in Rabbit mesenteric vein; outline: as §1
[7] = species: Oryctolagus cuniculus; assay: Negative log of the concentration producing 50% of the maximum effect was measured in Rabbit mesenteric vein; outline: as §1
[8] = species: Cavia porcellus; assay: Concentration producing 50% of the maximum effect was tested in guinea pig trachea; conditions: read-out: ED50 (the source's name); outline: as §1
[9] = species: Cavia porcellus; assay: Concentration producing 50% of the maximum effect was tested in guinea pig ileum; conditions: read-out: ED50 (the source's name); outline: as §1
[10] = species: Cavia porcellus; assay: Relative affinity was determined with substance P(SP) in guinea pig ileum; outline: as §1
[11] = species: Cavia porcellus; assay: Negative log of the concentration producing 50% of the maximum effect was measured in guinea pig trachea; outline: as §1
[12] = species: Oryctolagus cuniculus; assay: Concentration producing 50% of the maximum effect was tested in Rabbit mesenteric vein; outline: as §1
[13] = species: Cavia porcellus; assay: Relative affinity was determined with substance P(SP) in guinea pig trachea; outline: as §1
[14] = species: Cavia porcellus; assay: The intrinsic activity was measured in guinea pig trachea; outline: as §1
[15] = species: Cavia porcellus; assay: The intrinsic activity was measured in guinea pig ileum; outline: as §1
[16] = species: Oryctolagus cuniculus; assay: Negative log of the concentration producing 50% of the maximum effect was measured in Rabbit mesenteric vein as pA2-pA10

Row | EC50 [8] | EC50 [9] | Structure (SMILES) | pA2 minus pA10 difference [1] | RA [6] | RA [10] | pD2 [11] | ED50 [12] | RA [13] | Intrinsic actvity [15] | pD2 [2] | pD2 [7] | further results
1 | 34 nM | 1.2 nM | CSCC[C@H](NC(=O)[C@H](CC(C)C)NC(=O)CNC(=O)[C@H](Cc1ccccc1)NC(=O)[C@H](Cc1ccccc1)NC(=O)[C@@H](N)CCC(N)=O)C(N)=O (H-QFFGLM-NH2) |  | 33 | 146 | 7.46 | 80 nM | 507 | 1 | 8.91 | 7.1 | Activity [5]: 1; Intrinsic actvity [14]: 1.25
2 | 860 nM | 1300 nM | CSCC[C@H](NC(=O)[C@H](CC(C)C)NC(=O)[C@H](Cc1c[nH]c2ccccc12)NC(=O)[C@H](Cc1ccccc1)NC(=O)[C@H](Cc1ccccc1)NC(=O)[C@@H](N)CCCN=C(N)N)C(N)=O (H-RFFWLM-NH2) |  | 2.7 | 0.1 | 6.06 | 970 nM | 20.3 |  | 5.88 | 6 | 
3 | 4200 nM | 360 nM | CSCC[C@H](NC(=O)[C@H](CC(C)C)NC(=O)CNC(=O)[C@H](Cc1c[nH]c2ccccc12)NC(=O)[C@H](Cc1ccccc1)NC(=O)[C@@H](N)CCCN=C(N)N)C(N)=O (H-RFWGLM-NH2) |  |  | 0.5 | 5.38 |  | 4.2 | 0.9 | 6.44 |  | Activity [14]: 0.5
4 | 6600 nM | 250 nM | CSCC[C@H](NC(=O)[C@H](CC(C)C)NC(=O)CNC(=O)[C@H](Cc1ccccc1)NC(=O)[C@H](Cc1c[nH]c2ccccc12)NC(=O)[C@@H](N)CCCN=C(N)N)C(N)=O (H-RWFGLM-NH2) |  | 0.9 | 0.7 | 5.18 | 2700 nM | 2.8 | 0.9 | 6.6 | 5.56 | 

The remaining lines, values behind:

Row | Structure (SMILES) | EC50 [8] | EC50 [9] | pA2 minus pA10 difference [1] | RA [6] | RA [10] | pD2 [11] | ED50 [12] | RA [13] | Intrinsic actvity [15] | pD2 [2] | pD2 [7] | further results
5 | CSCC[C@H](NC(=O)[C@H](CC(C)C)NC(=O)[C@H](Cc1c[nH]c2ccccc12)NC(=O)[C@H](Cc1ccccc1)NC(=O)[C@H](Cc1ccccc1)NC(=O)[C@H](CCC(N)=O)NC(=O)[C@H](CCC(N)=O)NC(=O)[C@@H]1CCCN1C(=O)[C@H](CCCCN)NC(=O)[C@@H]1CCCN1C(=O)[C@@H](N)CCCN=C(N)N)C(N)=O |  |  | 0.45 |  |  |  |  |  |  |  |  | Kb [2]: 21.4 µM
6 | CSCC[C@H](NC(=O)[C@H](CC(C)C)NC(=O)[C@H](Cc1c[nH]c2ccccc12)NC(=O)[C@H](Cc1ccccc1)NC(=O)[C@H](Cc1c[nH]c2ccccc12)NC(=O)[C@H](CCC(N)=O)NC(=O)[C@H](CCC(N)=O)NC(=O)[C@@H]1CCCN1)C(N)=O (H-PQQWFWLM-NH2) |  |  | 1 and 1.01 | <0.1 |  |  |  |  |  |  |  | ED50 [3]: inactive; ED50 [4]: inactive; Kb [5]: 2.24 µM; pA2 [2]: 5.65 and 5.96; pA2-pA10 [7]: 1
7 | CSCC[C@H](NC(=O)[C@H](Cc1c[nH]c2ccccc12)NC(=O)CNC(=O)[C@H](Cc1ccccc1)NC(=O)[C@H](Cc1ccccc1)NC(=O)[C@@H](N)CCCN=C(N)N)C(N)=O (H-RFFGWM-NH2) |  |  | 0.82 | <0.1 |  |  |  |  |  |  |  | ED50 [3]: inactive; ED50 [4]: inactive; Kb [5]: 11 µM; Activity [16]: 0.69; Kb [2]: 9.77 µM
